Results on 34 molecules are retold here after ChEMBL document CHEMBL1157420, “2-phenyl-4-piperazinylbenzimidazoles: orally active inhibitors of the gonadotropin releasing hormone (GnRH) receptor” (Bioorg Med Chem, 2008).

Assay [1] deals with T1, Gonadotropin-releasing hormone receptor (Homo sapiens) (UniProt P30968).
T1 sequence (whole entry): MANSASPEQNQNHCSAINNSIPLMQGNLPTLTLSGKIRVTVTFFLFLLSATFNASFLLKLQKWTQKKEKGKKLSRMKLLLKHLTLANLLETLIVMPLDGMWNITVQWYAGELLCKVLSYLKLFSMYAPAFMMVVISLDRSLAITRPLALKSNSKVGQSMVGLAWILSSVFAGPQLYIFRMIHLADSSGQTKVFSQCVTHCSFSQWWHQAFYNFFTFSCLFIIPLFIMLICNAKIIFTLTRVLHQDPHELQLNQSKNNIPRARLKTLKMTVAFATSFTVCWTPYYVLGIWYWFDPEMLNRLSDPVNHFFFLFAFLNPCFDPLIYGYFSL
The assay is described as follows: Displacement of [125I]-(D-Trp6)LHRH from human recombinant GnRH receptor at 10 uM. An outline of the steps: (§1)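 Membranes from recombinant cells expressing human or rat GnRH receptor, made in 25 mM Tris-Cl pH 7.4 with 0.1% sodium azide and 0.1% BSA. 50 μg protein incubated with about 50,000 cpm 125I-(D-Trp6)-LHRH for 2 h at 4 °C, with increasing unlabeled competitor. Filtered on BSA-presoaked glass-fiber filters, washed twice, counted by gamma counter. Percent inhibition and IC50 derived.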
A general note: Loss of bound radioactivity is the signal in a displacement assay; it reports binding, not function.

The target of assay [2] is T2, Gonadotropin-releasing hormone receptor (Homo sapiens, UniProt P30968).
T2 sequence (P30968 whole entry): T1 sequence (whole entry)
The assay is described as follows: Displacement of [125I]-(D-Trp6)LHRH from human recombinant GnRH receptor. The gist of the method:
as §1

In assay [3] the target is T3, 5-hydroxytryptamine receptor 1A (Homo sapiens, UniProt P08908).
T3 sequence (P08908 whole entry): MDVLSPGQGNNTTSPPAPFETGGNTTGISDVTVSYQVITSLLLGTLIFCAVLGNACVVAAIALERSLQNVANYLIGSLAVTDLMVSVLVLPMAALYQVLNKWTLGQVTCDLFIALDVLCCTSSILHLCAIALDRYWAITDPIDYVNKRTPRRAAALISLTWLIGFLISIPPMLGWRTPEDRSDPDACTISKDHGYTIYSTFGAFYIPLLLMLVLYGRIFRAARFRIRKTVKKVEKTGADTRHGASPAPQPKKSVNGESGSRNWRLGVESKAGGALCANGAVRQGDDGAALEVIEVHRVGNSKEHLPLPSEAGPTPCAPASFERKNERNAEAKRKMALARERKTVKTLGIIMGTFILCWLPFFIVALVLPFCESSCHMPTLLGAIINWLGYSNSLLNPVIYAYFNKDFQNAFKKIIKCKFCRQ
The assay is described as follows: Binding affinity to human 5HT1A receptor.

For assay [4], the target named is T2, Gonadotropin-releasing hormone receptor. The assay is described as follows: Antagonist activity at human recombinant GnRH receptor assessed as reduction in (D-Trp6)LHRH-induced myo-(1,2)-[3H]inositol production. It is filed as functional. The gist of the method:
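Recombinant cells expressing human GnRH receptor, pre-labeled with myo-(1,2)-3H-inositol, incubated 1 h in medium with lithium chloride and D-Trp6-LHRH, with or without antagonist. Cells then lysed and labeled inositol phosphates separated from inositol by […] and counted. Run in triplicate, repeated in three independent experiments; IC50 derived.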

The target of assay [5] is T4, Gonadotropin-releasing hormone receptor (Rattus norvegicus, UniProt P30969).
T4 sequence (P30969 whole entry): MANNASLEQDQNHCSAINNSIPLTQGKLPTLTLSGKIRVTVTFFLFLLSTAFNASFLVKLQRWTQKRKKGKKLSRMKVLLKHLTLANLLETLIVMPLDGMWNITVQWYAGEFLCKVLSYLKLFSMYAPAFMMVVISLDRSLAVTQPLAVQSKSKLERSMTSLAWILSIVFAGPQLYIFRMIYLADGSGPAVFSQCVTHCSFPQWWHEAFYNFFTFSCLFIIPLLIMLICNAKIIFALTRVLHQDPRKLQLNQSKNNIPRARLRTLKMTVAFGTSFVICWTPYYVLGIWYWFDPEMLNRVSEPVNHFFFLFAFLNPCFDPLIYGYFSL
Briefly: Displacement of [125I]-(D-Trp6)LHRH from rat recombinant GnRH receptor. The gist of the method:
as §1

The target of assay [6] is T4, Gonadotropin-releasing hormone receptor. Briefly: Antagonist activity at […] GnRH receptor in CO2 asphyxiated rat primary pituitary cells assessed as reduction in (D-Trp6)LHRH-induced LH release. It is filed as functional, cell-based, Pituitary gland cell. An outline of the steps: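 Anterior pituitaries from adult rats were minced, dissociated and plated at 30,000 cells/well in DMEM with 25 mM Hepes and 10% FBS, then cultured 72 h at 37 °C, 5% CO2. After washing, cells were treated 3 h in 0.1% BSA medium with an antagonist dose response plus an ED50 concentration of D-Trp6-LHRH. LH in medium measured by RIA; cell toxicity checked by CellTiter-Glo.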

Assay [7] addresses 5-hydroxytryptamine receptor 1D (Homo sapiens, UniProt P28221). Briefly: Binding affinity to human 5HT1D receptor at 1000 nM.
For assay [8], the target named is 5-hydroxytryptamine receptor 1B (Homo sapiens, UniProt P28222). Briefly: Binding affinity to human 5HT1B receptor at 1000 nM.
Chain of 5-hydroxytryptamine receptor 1B (P28222 whole entry): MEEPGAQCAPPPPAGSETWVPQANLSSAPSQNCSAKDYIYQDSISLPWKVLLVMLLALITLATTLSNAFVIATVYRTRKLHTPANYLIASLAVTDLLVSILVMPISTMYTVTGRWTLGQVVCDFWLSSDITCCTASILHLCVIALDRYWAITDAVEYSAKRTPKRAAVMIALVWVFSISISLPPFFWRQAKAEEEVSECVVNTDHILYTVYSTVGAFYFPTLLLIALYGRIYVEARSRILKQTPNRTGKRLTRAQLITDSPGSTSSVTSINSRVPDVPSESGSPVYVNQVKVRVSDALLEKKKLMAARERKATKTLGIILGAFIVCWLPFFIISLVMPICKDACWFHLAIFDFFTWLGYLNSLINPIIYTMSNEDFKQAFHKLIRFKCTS
Assay [9] addresses T5, 5-hydroxytryptamine receptor 1A (Homo sapiens) (UniProt P08908).
T5 sequence (whole entry): T3 sequence (P08908 whole entry)
The assay is described as follows: Binding affinity to 5HT1A receptor at 10 uM.

Assay [10] concerns the target T6, Alpha-1A adrenergic receptor (Homo sapiens) (UniProt P35348).
T6 sequence (whole entry): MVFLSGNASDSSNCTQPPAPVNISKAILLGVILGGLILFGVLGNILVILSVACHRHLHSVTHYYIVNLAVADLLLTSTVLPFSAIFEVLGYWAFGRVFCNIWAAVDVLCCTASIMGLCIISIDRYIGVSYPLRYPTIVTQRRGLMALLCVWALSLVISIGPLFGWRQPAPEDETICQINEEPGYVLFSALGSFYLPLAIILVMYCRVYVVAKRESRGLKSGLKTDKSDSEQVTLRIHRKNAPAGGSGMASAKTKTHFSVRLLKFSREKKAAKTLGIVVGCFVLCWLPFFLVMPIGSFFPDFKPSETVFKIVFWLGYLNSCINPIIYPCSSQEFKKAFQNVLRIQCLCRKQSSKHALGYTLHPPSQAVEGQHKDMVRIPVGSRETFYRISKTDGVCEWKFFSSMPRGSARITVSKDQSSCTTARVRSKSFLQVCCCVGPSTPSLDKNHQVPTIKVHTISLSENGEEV
The assay is described as follows: Binding affinity to alpha1 adrenergic receptor at 10 uM.

The structures appear in SMILES notation. pIC50, pKi: −log10 of the molar value.

Chain of 5-hydroxytryptamine receptor 1D (P28221 whole entry): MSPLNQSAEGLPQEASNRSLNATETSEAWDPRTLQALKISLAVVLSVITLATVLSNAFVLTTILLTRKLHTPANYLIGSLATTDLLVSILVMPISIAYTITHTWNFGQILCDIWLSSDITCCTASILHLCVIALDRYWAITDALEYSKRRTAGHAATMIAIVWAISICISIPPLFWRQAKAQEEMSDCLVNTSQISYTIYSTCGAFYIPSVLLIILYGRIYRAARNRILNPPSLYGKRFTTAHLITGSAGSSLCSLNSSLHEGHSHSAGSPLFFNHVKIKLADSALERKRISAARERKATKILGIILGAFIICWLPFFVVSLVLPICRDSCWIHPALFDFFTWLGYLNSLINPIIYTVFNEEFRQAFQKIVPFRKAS

With `Cc1cccc(-c2nc3c(N4CCN(CCOc5cccc6[nH]c(=S)[nH]c56)CC4)cccc3[nH]2)c1`, in [1], the Activity came out at 47%.

On to `FC(F)(F)c1nc2c(N3CCN(CCCOc4cccc5[nH]c(=S)[nH]c45)CC3)cccc2[nH]1`, for which the pIC50 (as a rule, the negative decadic logarithm of the IC50, by convention in mol/L) in [2] was 5.48. Also, in assay [3], the pKi (commonly the Ki on a negative log10 scale, so that one unit is a factor of ten) was 8.64.

On to `FC(F)(F)c1nc2cccc(OCCN3CCN(c4cccc5[nH]c(=S)[nH]c45)CC3)c2[nH]1`, for which, in assay [1], the Activity came out at 42%.

Regarding `S=c1[nH]c2cccc(OCCN3CCN(c4cccc5[nH]cnc45)CC3)c2[nH]1`, in assay [1], the Activity turned out to be 5%.

For `FC(F)(F)c1nc2cc(N3CCN(CCOc4cccc5[nH]c(=S)[nH]c45)CC3)ccc2[nH]1`, in [1], the Activity came out at 11%.

`S=c1[nH]c2cccc(OCCN3CCN(c4cccc5nccnc45)CC3)c2[nH]1`: the Activity in assay [1] was found to be 1%.

As for `CC(C)(C)c1ccc(-c2nc3c(N4CCN(CCOc5cccc6nc(C(F)(F)F)[nH]c56)CC4)cccc3[nH]2)cc1`, the negative logarithm of the IC50 (pIC50) in assay [4] is 5.92; in [2], 7.30; in [5], 6.15.

Regarding `CC(C)(C)c1ccc(-c2nc3c(N4CCN(Cc5ccc6[nH]c(=O)c(=O)[nH]c6c5)CC4)cccc3[nH]2)cc1`, the pIC50 is 7.60 in [6], 8.77 in assay [4], 8.31 in assay [2] and 7.40 in assay [5].

As to `FC(F)(F)c1nc2c(N3CCN(CCc4cccc5nc(C(F)(F)F)[nH]c45)CC3)cccc2[nH]1`, in [1], the Activity was found to be 26%.

As for `Cc1nc2c(N3CCN(CCOc4cccc5[nH]c(=S)[nH]c45)CC3)cccc2[nH]1`, the Activity in [1] was 10%.

As for `CCc1ccc(-c2nc3c(N4CCN(CCOc5cccc6nc(C(F)(F)F)[nH]c56)CC4)cccc3[nH]2)cc1`, the pIC50 in [4] is 5.64; in [2], 6.66; in [5], 5.28.

As to `FC(F)(F)c1nc2c(N3CCN(Cc4cccc5[nH]c(=S)[nH]c45)CC3)cccc2[nH]1`, the pIC50 in assay [4] was 5.47; in assay [2], 6.24; in assay [5] it was 4.29.

With `Cn1c(C(F)(F)F)nc2c(N3CCN(CCOc4cccc5[nH]c(C(F)(F)F)nc45)CC3)cccc21`, the Activity in assay [1] was determined as 5%.

In the case of `FC(F)(F)c1nc2c(N3CCN(Cc4cccc5nc(C(F)(F)F)[nH]c45)CC3)cccc2[nH]1`, the pIC50 in assay [4] was 4.68; in assay [2] it was 5.02; in [5], 4.19.

Consider `Cc1ccc(-c2nc3c(N4CCN(CCOc5cccc6[nH]c(=S)[nH]c56)CC4)cccc3[nH]2)c(C)c1`, for which, in assay [2], the pIC50 is 5.92.

`CCc1ccc(-c2nc3c(N4CCN(CCOc5cccc6[nH]c(=S)[nH]c56)CC4)cccc3[nH]2)cc1`: the pIC50 in assay [4] was 6.19; in [2], 6.92; in assay [5], 5.41.

Regarding `FC(F)(F)c1nc2c(N3CCN(CCOc4cccc5[nH]c(=S)[nH]c45)CC3)cccc2[nH]1`, the inhibition in [7] and in assay [8] was 67% throughout. In addition, the pIC50 in [6] is 4.12; in assay [4], 5.35; in assay [2], 6.10; in assay [5], 4.68. Also, the pKi in assay [3] (read-out: Ki) is 8.55.

Take `CC(C)(C)c1ccc(-c2nc3c(N4CCN(Cc5ccccc5)CC4)cccc3[nH]2)cc1`: the Activity in [1] came out at 6%.

Regarding `FC(F)(F)c1nc2c(N3CCN(CCc4cccc5[nH]c(=S)[nH]c45)CC3)cccc2[nH]1`, in assay [1], the Activity turned out to be 51%.

Turning to `O=c1[nH]c2cccc(N3CCN(CCOc4cccc5[nH]c(=S)[nH]c45)CC3)c2[nH]1`, in assay [1], the Activity stood at 6%.

In the case of `O=C(COc1cccc2[nH]c(=S)[nH]c12)N1CCN(c2cccc3[nH]c(C(F)(F)F)nc23)CC1`, the Activity in assay [1] amounted to 24%.

For `S=c1[nH]c2cccc(OCCN3CCN(c4cccc5[nH]c(-c6ccccc6)nc45)CC3)c2[nH]1`, in [2], the pIC50 is 4.96.

Consider `CC(C)(C)c1ccc(-c2nc3c(N4CCN(Cc5cccc6[nH]c(=O)c(=O)[nH]c56)CC4)cccc3[nH]2)cc1`, for which the pIC50 was 6.32 in assay [6], 7.62 in assay [4], 8.24 in [2] and 7.14 in [5].

Take `FC(F)(F)c1nc2c(N3CCN(CCCc4cccc5nc(C(F)(F)F)[nH]c45)CC3)cccc2[nH]1`: in [1], the Activity amounted to 42%.

Regarding `CC(C)c1ccc(-c2nc3c(N4CCN(CCOc5cccc6nc(C(F)(F)F)[nH]c56)CC4)cccc3[nH]2)cc1`, the pIC50 in [4] was 6.35; in [2], 6.92; in assay [5], 6.00.

For `FC(F)(F)c1nc2c(N3CCN(CCOc4ccc5[nH]c(=S)[nH]c5c4)CC3)cccc2[nH]1`, the pIC50 in [2] is 5.35.

With `Cn1c(C(F)(F)F)nc2c(N3CCN(CCOc4cccc5[nH]c(=S)[nH]c45)CC3)cccc21`, in [1], the Activity amounted to 8%.

As to `O=c1[nH]c2cccc(N3CCN(CCOc4cccc5[nH]c(=S)[nH]c45)CC3)c2[nH]c1=O`, the Activity in assay [1] is 9%.

`Cc1ccc(-c2nc3c(N4CCN(CCOc5cccc6[nH]c(=S)[nH]c56)CC4)cccc3[nH]2)cc1`: the pIC50 was 5.55 in [4] and 5.89 in [2].

As to `CC(C)(C)c1ccc(-c2nc3c(N4CCN(Cc5ccc6ccccc6c5)CC4)cccc3[nH]2)cc1`, the Activity in [1] turned out to be 7%.

For `CC(C)(C)c1ccc(-c2nc3c(N4CCN(Cc5cccc6[nH]c(=O)[nH]c56)CC4)cccc3[nH]2)cc1`, the pIC50 in [6] is 5.82; in assay [4] it was 7.20; in assay [2], 8.06; in assay [5] it was 6.17.

For the molecule `CC(C)(C)c1ccc(-c2nc3c(N4CCN(Cc5cccc6[nH]c(=S)[nH]c56)CC4)cccc3[nH]2)cc1`, the pIC50 was 6.62 in assay [6], 7.85 in assay [4], 8.21 in [2] and 6.96 in [5]. The Activity in assay [9] came out at 5%; in assay [10], 7%.

With `O=c1[nH]c2cccc(N3CCN(CCOc4cccc5nc(C(F)(F)F)[nH]c45)CC3)c2[nH]1`, the Activity in assay [1] turned out to be 8%.

Turning to `FC(F)(F)C(F)(F)c1nc2c(N3CCN(CCOc4cccc5[nH]c(=S)[nH]c45)CC3)cccc2[nH]1`, the negative-log IC50 (pIC50) in assay [2] was 5.20; in assay [5], less than 4.00.
